From ChEMBL document CHEMBL1777724, “Discovery, design and synthesis of the first reported potent and selective sphingosine-1-phosphate 4 (S1P4) receptor antagonists” (Bioorg Med Chem Lett, 2011)
pIC50: −log10 of the molar value. Activity calls are given as the source filed them. The calls are words filed in the database; no cut-off is given here.

How the values were obtained:
[1] = biological target: T1, Sphingosine 1-phosphate receptor 4 (Homo sapiens, UniProt O95977); assay: Antagonist activity at S1P4 receptor in human U2OS cells expressing EDG6-linked GAL4-VP16 transcription factor via TEV protease site/beta-arrestin/TEV protease fusion protein and beta-lactamase reporter gene assessed as beta-lactamase expression by FRET assay; assay type: functional, cell-based
T1 sequence (O95977 whole entry): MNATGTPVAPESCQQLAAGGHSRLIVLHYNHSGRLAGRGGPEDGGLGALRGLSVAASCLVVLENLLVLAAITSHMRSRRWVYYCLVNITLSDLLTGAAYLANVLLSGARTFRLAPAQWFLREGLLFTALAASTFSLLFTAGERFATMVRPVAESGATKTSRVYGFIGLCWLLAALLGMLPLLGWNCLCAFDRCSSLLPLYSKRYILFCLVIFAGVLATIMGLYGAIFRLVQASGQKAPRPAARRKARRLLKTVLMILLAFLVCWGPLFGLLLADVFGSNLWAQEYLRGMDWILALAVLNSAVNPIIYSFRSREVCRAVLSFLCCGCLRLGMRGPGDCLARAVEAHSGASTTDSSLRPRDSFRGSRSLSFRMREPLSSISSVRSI
Method in brief: (§1)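 Cells co-express a beta-arrestin/TEV protease fusion protein and a beta-lactamase reporter gene under a UAS response element. Reporter expression was read as FRET of a cleavable, fluorogenic, cell-permeable beta-lactamase substrate. Compounds were tested at concentrations up to 25 μM. IC50 values are the mean of n = 3 determinations.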

[2] = biological target: T2, Sphingosine 1-phosphate receptor 5 (Homo sapiens, UniProt Q9H228); assay: Inhibition of S1P5 receptor
[3] = biological target: Sphingosine 1-phosphate receptor 3 (Homo sapiens, UniProt Q99500); assay: Inhibition of S1P3 receptor at 25 uM
Method in brief: (§2)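 Selectivity counter-screen reported as percentage of inhibition at a single 25 μM concentration, given as the mean of n = 3 determinations.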

[4] = biological target: T2, Sphingosine 1-phosphate receptor 5; assay: Inhibition of S1P5 receptor at 25 uM; method in brief: as §2
[5] = biological target: T3, Sphingosine 1-phosphate receptor 1 (Homo sapiens, UniProt P21453); assay: Inhibition of S1P1 receptor at 25 uM; method in brief: as §2
[6] = biological target: T4, Sphingosine 1-phosphate receptor 2 (Homo sapiens, UniProt O95136); assay: Inhibition of S1P2 receptor at 25 uM; method in brief: as §2
[7] = biological target: T4, Sphingosine 1-phosphate receptor 2; assay: Inhibition of S1P2 receptor
[8] = biological target: T3, Sphingosine 1-phosphate receptor 1; assay: Inhibition of S1P1 receptor
[9] = biological target: T5, Sphingosine 1-phosphate receptor 4 (Homo sapiens) (UniProt O95977); assay: Antagonist activity at S1P4 receptor in human U2OS cells expressing EDG6-linked GAL4-VP16 transcription factor via TEV protease site/beta-arrestin/TEV protease fusion protein and beta-lactamase reporter gene assessed as beta-lactamase expression up to 25 uM by FRET assay; assay type: functional, cell-based; method in brief: as §1
T5 sequence (whole entry): T1 sequence (O95977 whole entry)

T4 sequence (O95136 whole entry): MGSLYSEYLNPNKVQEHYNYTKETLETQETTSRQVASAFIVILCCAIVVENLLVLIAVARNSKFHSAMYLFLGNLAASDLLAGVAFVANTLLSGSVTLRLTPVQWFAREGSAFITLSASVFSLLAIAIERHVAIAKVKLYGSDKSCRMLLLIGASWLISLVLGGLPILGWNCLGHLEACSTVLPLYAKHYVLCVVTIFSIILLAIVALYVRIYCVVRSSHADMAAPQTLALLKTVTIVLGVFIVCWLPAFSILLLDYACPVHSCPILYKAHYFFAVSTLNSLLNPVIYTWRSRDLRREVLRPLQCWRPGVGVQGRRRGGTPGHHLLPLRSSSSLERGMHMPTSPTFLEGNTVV
T2 sequence (Q9H228 whole entry): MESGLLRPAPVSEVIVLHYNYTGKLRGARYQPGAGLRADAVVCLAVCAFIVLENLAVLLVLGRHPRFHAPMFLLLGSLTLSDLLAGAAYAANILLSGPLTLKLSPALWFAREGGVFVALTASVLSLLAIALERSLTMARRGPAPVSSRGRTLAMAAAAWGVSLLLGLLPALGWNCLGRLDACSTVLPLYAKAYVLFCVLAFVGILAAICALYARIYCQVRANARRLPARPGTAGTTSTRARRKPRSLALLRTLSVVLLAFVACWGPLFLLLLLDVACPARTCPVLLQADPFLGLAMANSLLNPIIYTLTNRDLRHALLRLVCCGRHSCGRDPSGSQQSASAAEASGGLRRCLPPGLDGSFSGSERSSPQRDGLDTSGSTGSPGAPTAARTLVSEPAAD
Sequence of Sphingosine 1-phosphate receptor 3 (Q99500 whole entry): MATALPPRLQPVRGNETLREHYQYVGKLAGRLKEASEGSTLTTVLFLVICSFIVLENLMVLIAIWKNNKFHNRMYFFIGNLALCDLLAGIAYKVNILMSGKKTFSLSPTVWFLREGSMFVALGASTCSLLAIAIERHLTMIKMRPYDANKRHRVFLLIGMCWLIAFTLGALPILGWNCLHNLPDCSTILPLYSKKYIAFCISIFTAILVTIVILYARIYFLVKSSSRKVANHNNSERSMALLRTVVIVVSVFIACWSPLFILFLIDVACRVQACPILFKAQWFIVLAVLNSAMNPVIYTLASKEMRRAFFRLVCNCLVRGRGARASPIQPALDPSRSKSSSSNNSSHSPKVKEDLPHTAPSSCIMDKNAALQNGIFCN
T3 sequence (P21453 whole entry): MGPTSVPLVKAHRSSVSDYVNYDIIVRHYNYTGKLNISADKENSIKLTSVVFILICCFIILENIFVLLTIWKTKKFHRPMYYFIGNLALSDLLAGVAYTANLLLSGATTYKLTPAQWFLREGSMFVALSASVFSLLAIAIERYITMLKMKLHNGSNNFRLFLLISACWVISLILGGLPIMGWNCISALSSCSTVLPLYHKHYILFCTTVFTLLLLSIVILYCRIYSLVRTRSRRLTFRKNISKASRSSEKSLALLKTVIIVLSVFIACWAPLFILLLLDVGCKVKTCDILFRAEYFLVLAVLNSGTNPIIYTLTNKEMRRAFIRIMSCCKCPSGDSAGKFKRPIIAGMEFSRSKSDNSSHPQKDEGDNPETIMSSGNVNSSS

## Cc1ccc(C)c(-c2ccc(C(=O)Nc3c(C)cccc3C)o2)c1
[1]
  pIC50: 7.19

## Cc1cccc(C)c1NC(=O)c1ccc(-c2cccs2)o1
[1]
  pIC50: 6.93

## Cc1cccc(C)c1NC(=O)c1ccc(-c2ccc(Cl)s2)o1
[1]
  pIC50: 6.29

## COc1ccc(NC(=O)c2ccc(-c3cc(Cl)ccc3Cl)o2)c(C)c1
[1]
  pIC50: 6.23

## Cc1cccc(C)c1NC(=O)c1ccc(-c2cc(Cl)ccc2Cl)o1
[1]
  pIC50: 7.11
[2]
  pIC50: 4.85

## Cc1ccc(C)c(NC(=O)c2ccc(-c3cc(Cl)ccc3Cl)o2)c1
[1]
  pIC50: 6.78

## Cc1cccc(C)c1NC(=O)c1ccc(-c2ccccc2)o1
[1]
  pIC50: 6.24

## O=C(Nc1c(F)cccc1F)c1ccc(-c2cc(Cl)ccc2Cl)o1
[1]
  pIC50: 5.19

## Cc1ccsc1-c1ccc(C(=O)Nc2c(C)cc(O)cc2C)o1
[3]
  inhibition: 10%
[4]
  inhibition: inactive
[5]
  inhibition: 75%
[6]
  inhibition: 80%
[1]
  pIC50: 7.34

## Cc1ccc(S(C)(=O)=O)c(C)c1NC(=O)c1ccc(-c2cc(Cl)ccc2Cl)o1
[1]
  pIC50: 6.52

## CC(=O)OCc1cc(C)c(NC(=O)c2ccc(-c3cc(Cl)ccc3Cl)o2)c(C)c1
[1]
  pIC50: 7.47

## Cc1cc(-c2ccccc2)cc(C)c1NC(=O)c1ccc(-c2cc(Cl)ccc2Cl)o1
[1]
  pIC50: 6.94

## Cc1ccsc1-c1ccc(C(=O)Nc2c(C)cccc2C)o1
[3]
  inhibition: 20%
[4]
  inhibition: 40%
[5]
  inhibition: 95%
[1]
  pIC50: 7.03
[7]
  pIC50: 5.59

## Cc1cc(O)cc(C)c1NC(=O)c1ccc(-c2cc(Cl)ccc2Cl)o1
[8]
  pIC50: 5.28
[6]
  inhibition: 90%
[1]
  pIC50: 7.24
[2]
  pIC50: 5.52
[7]
  pIC50: 5.55

## Cc1cccc(C)c1NC(=O)c1ccc(-c2ccsc2)o1
[1]
  pIC50: 6.35

## COc1ccc(C)c(NC(=O)c2ccc(-c3cc(Cl)ccc3Cl)o2)c1
[1]
  pIC50: 6.03

## Cc1cccc(C)c1N(C)C(=O)c1ccc(-c2ccco2)o1
[1]
  pIC50: 6.89

## Cc1cccc(C)c1NC(=O)c1ccc(-c2cc(F)ccc2F)o1
[1]
  pIC50: 6.51

## Cc1cccc(CO)c1NC(=O)c1ccc(-c2cc(Cl)ccc2Cl)o1
[1]
  pIC50: 6.24

## Cc1cccc(Cl)c1NC(=O)c1ccc(-c2cc(Cl)ccc2Cl)o1
[1]
  pIC50: 6.77

## Cc1cccc(C)c1NC(=O)c1ccc(-c2cccc(Cl)c2)o1
[1]
  pIC50: 6.30

## Cc1cc(C)c(N(C)C(=O)c2ccc(-c3cc(Cl)ccc3Cl)o2)c(C)c1
[1]
  pIC50: 5.09

## CCc1cccc(C)c1NC(=O)c1ccc(-c2cc(Cl)ccc2Cl)o1
[3]
  inhibition: 55%
[4]
  inhibition: 50%
[5]
  inhibition: inactive
[6]
  inhibition: 50%
[1]
  pIC50: 7.39

## CC(=O)NCc1cc(C)c(NC(=O)c2ccc(-c3cc(Cl)ccc3Cl)o2)c(C)c1
[1]
  pIC50: 7.03

## Cc1cc(CO)cc(C)c1NC(=O)c1ccc(-c2cc(Cl)ccc2Cl)o1
[3]
  inhibition: 60%
[4]
  inhibition: 40%
[5]
  inhibition: 45%
[6]
  inhibition: 85%
[1]
  pIC50: 7.68
[7]
  pIC50: 5.52

## Cc1cccc(C)c1NC(=O)c1ccc(-c2c(C)cccc2C)o1
[9]
  inhibition: inactive

## Cc1cc(CN)cc(C)c1NC(=O)c1ccc(-c2cc(Cl)ccc2Cl)o1
[3]
  inhibition: 95%
[4]
  inhibition: 90%
[8]
  pIC50: 5.19
[6]
  inhibition: 90%
[1]
  pIC50: 7.60
[2]
  pIC50: 5.26
[7]
  pIC50: 5.41

## Cc1cccc(C)c1NC(=O)c1ccc(-c2ccc(Cl)cc2Cl)o1
[1]
  pIC50: 5.70

## COc1cccc(C)c1NC(=O)c1ccc(-c2cc(Cl)ccc2Cl)o1
[1]
  pIC50: 6.79

## COc1cc(C)c(NC(=O)c2ccc(-c3cc(Cl)ccc3Cl)o2)c(C)c1
[3]
  inhibition: 30%
[4]
  inhibition: 40%
[5]
  inhibition: 20%
[6]
  inhibition: 70%
[1]
  pIC50: 7.10
[7]
  pIC50: 5.55

## Cc1cc(CN(C)C)cc(C)c1NC(=O)c1ccc(-c2cc(Cl)ccc2Cl)o1
[1]
  pIC50: 6.46

## COc1ccc(OC)c(-c2ccc(C(=O)N(C)c3c(C)cccc3C)o2)c1
[1]
  pIC50: 6.29

## Cc1cccc(C)c1N(C)C(=O)c1ccc(-c2ccccc2Cl)o1
[1]
  pIC50: 6.57

## COc1cccc(OC)c1NC(=O)c1ccc(-c2cc(Cl)ccc2Cl)o1
[1]
  pIC50: 6.38

## O=C(c1ccc(-c2cc(Cl)ccc2Cl)o1)N1CCc2ccccc21
[9]
  inhibition: inactive

## Cc1cccc(C)c1NC(=O)c1ccc(-c2cc(C(F)(F)F)ccc2C(F)(F)F)o1
[9]
  inhibition: inactive

## CC(C)c1cccc(C(C)C)c1NC(=O)c1ccc(-c2cc(Cl)ccc2Cl)o1
[1]
  pIC50: 6.98

## Cc1cc(OCC(N)=O)cc(C)c1NC(=O)c1ccc(-c2cc(Cl)ccc2Cl)o1
[1]
  pIC50: 7.28

## Cc1cccc(C)c1N(C)C(=O)c1ccc(-c2cc(O)ccc2O)o1
[9]
  inhibition: inactive

## Cc1ccsc1-c1ccc(C(=O)Nc2c(C)cc(CO)cc2C)o1
[3]
  inhibition: inactive
[4]
  inhibition: inactive
[5]
  inhibition: 80%
[6]
  inhibition: 90%
[1]
  pIC50: 7.47

## Cc1ccc2ccccc2c1NC(=O)c1ccc(-c2cc(Cl)ccc2Cl)o1
[1]
  pIC50: 6.60

## Cc1cscc1-c1ccc(C(=O)Nc2c(C)cccc2C)o1
[1]
  pIC50: 6.54

## Cc1cc(OCCO)cc(C)c1NC(=O)c1ccc(-c2cc(Cl)ccc2Cl)o1
[3]
  inhibition: 70%
[4]
  inhibition: 60%
[5]
  inhibition: 35%
[6]
  inhibition: 90%
[1]
  pIC50: 7.36
[7]
  pIC50: 5.62

## CCc1cccc(CC)c1NC(=O)c1ccc(-c2cc(Cl)ccc2Cl)o1
[3]
  inhibition: inactive
[4]
  inhibition: inactive
[5]
  inhibition: inactive
[6]
  inhibition: inactive
[1]
  pIC50: 7.05

## Cc1cc(C)c(NC(=O)c2ccc(-c3cc(Cl)ccc3Cl)o2)c(C)c1
[1]
  pIC50: 7.20
